Measurements published in ChEMBL document CHEMBL4354873, “Rationally Designed Small-Molecule Inhibitors Targeting an Unconventional Pocket on the TLR8 Protein-Protein Interface” (J Med Chem, 2020).
Calls of active or inactive are those of the source. No cut-off for these calls is given here.

Tests used:
Assay type in all cases: cell-based
[1] = target: Toll-like receptor 4 (Homo sapiens) (UniProt O00206); assay: Inhibition of human TLR4 expressed in HEK-Blue cells assessed as inhibition of LPS-induced NF-kappaB activation at 20 uM measured after 24 hrs by quanti-blue based SEAP reporter gene assay
In short: (§1)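 HEK-Blue SEAP format: 4 × 10⁴ cells/well in DMEM with ligand plus compound, 24 h at 37 °C. Supernatant mixed with QUANTI-Blue up to 1 h, then A620 read. Ligands: Pam3CSK4 100 ng/mL (TLR1/2), Pam2CSK4 100 ng/mL (TLR2/6), poly(I:C) 5 µg/mL (TLR3), LPS 20 ng/mL (TLR4), flagellin 50 ng/mL (TLR5), R848 1 µg/mL (TLR7), R848 2 µg/mL (TLR8), ODN2006 0.5 µM (TLR9). Mean ± s.d.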

[2] = target: T1, Toll-like receptor 8 (Homo sapiens) (UniProt Q9NR97); assay: Inhibition of human TLR8 expressed in HEK-Blue cells assessed as inhibition of R848-induced NF-kappaB activation at 20 uM measured after 24 hrs by quanti-blue based SEAP reporter gene assay; in short: as §1
T1 sequence (whole entry): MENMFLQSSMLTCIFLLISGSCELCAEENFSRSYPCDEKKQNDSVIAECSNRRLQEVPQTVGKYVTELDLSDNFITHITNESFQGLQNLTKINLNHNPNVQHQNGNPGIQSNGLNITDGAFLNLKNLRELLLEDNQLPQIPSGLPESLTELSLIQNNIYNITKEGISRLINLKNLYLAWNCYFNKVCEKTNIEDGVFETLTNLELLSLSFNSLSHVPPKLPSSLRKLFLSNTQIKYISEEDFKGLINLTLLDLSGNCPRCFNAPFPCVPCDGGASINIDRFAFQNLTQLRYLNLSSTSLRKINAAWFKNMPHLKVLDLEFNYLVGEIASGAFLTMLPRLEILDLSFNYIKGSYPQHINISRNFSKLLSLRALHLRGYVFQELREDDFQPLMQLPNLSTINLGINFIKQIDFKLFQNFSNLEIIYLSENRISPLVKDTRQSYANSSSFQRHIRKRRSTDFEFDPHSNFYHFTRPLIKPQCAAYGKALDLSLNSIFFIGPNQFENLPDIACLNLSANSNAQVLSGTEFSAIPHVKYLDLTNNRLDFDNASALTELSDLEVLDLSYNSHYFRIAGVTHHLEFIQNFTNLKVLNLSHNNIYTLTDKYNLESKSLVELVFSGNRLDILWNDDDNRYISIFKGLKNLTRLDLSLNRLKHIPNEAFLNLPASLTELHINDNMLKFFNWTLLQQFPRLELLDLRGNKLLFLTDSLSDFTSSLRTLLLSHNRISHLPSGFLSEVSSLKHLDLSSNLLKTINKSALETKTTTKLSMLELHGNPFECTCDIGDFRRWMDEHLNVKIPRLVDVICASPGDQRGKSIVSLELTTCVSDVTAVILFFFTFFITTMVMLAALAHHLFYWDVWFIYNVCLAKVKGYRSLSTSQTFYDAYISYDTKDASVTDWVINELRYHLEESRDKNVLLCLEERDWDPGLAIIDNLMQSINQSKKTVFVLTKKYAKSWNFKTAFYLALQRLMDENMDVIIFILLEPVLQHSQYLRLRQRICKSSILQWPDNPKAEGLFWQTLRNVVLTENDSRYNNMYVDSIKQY

[3] = target: T1, Toll-like receptor 8 (Homo sapiens); assay: Inhibition of human TLR8 expressed in HEK-Blue cells assessed as inhibition of R848-induced TNFalpha mRNA level at 1 uM measured after 8 hrs by Trizol reagent based qRT-PCR analysis
In short: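 RT-qPCR: HEK-Blue TLR8 cells seeded at 1 × 10⁶/well and grown 24 h, then switched to serum-free medium. Treated with R848 4 µg/mL ± compound 1 µM for 8 h. Total RNA extracted with TRIzol, reverse transcribed, TNF-α and IL-8 mRNA quantified. Three independent biological replicates, mean ± s.d.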

[4] = target: T1, Toll-like receptor 8 (Homo sapiens); assay: Inhibition of TLR8 in human monocytes assessed as reduction in R848-induced IL6 production measured after 24 hrs by ELISA
In short: (§2)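 Human monocyte cell lines in RPMI 1640 with 10% FBS and 0.05 mM 2-mercaptoethanol, 1 × 10⁶/well, 24 h. After PBS washes, fresh RPMI added with R848 1 µg/mL and varying compound concentrations for 24 h. Supernatant TNF-α, IL-6 and IL-1β measured by ELISA.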

[5] = target: Toll-like receptor 5 (Homo sapiens) (UniProt O60602); assay: Inhibition of human TLR5 expressed in HEK-Blue cells assessed as inhibition of flagellin-induced NF-kappaB activation at 20 uM measured after 24 hrs by quanti-blue based SEAP reporter gene assay; in short: as §1
[6] = target: T1, Toll-like receptor 8 (Homo sapiens); assay: Inhibition of TLR8 in human monocytes assessed as reduction in R848-induced IL1beta production measured after 24 hrs by ELISA; in short: as §2
Toll-like receptor 8 = target: T2, Toll-like receptor 8 (Homo sapiens, UniProt Q9NR97); assay: (§3) Inhibition of human TLR8 expressed in HEK-Blue cells assessed as inhibition of R848-induced NF-kappaB activation measured after 24 hrs by quanti-blue based SEAP reporter gene assay
T2 sequence (Q9NR97 whole entry): T1 sequence (whole entry)

[7] = target: T1, Toll-like receptor 8 (Homo sapiens); assay: as §3
[8] = target: T1, Toll-like receptor 8 (Homo sapiens); assay: Inhibition of TLR8 in human monocytes assessed as reduction in R848-induced TNFalpha production measured after 24 hrs by ELISA; in short: as §2
PBMC = assay: Cytotoxicity against rheumatoid arthritis patient-derived PBMC assessed as reduction in cell viability up to 80 uM measured after 24 hrs by CCK8 assay; conditions: human
In short: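 CCK-8 viability: compounds incubated 24 h at 37 °C with HEK-Blue TLR8 cells (4 × 10⁴ cells/well) or PBMCs (3 × 10⁶ cells/mL). CCK-8 was added at 1:10 for up to 2 h, then absorbance read at 450 nm. Values normalized to untreated cells as 100% survival.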

Toll-like receptor 4 (Homo sapiens), sequence (O00206 whole entry): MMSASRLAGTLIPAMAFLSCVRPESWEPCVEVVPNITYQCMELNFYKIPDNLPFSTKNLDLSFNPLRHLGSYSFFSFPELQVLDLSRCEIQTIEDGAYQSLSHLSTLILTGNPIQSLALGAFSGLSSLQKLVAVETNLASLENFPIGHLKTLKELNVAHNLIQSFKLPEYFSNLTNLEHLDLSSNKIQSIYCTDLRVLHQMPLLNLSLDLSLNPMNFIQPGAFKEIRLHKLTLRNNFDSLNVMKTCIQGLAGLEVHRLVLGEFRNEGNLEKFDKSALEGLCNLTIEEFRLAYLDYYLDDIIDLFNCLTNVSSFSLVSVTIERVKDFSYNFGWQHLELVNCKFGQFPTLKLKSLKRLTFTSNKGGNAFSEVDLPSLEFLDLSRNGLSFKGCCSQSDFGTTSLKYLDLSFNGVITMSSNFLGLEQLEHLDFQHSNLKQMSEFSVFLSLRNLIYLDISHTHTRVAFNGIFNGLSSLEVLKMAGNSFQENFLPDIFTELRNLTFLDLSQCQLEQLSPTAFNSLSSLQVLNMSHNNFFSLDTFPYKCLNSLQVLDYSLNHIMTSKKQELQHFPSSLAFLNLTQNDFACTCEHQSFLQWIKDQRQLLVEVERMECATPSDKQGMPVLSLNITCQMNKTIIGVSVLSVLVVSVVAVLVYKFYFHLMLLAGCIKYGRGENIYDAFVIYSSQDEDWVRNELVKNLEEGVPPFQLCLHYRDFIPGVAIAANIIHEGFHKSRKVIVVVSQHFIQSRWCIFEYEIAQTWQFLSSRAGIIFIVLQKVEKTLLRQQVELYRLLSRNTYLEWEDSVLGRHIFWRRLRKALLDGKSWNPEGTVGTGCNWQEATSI
Toll-like receptor 5 (Homo sapiens), sequence (O60602 whole entry): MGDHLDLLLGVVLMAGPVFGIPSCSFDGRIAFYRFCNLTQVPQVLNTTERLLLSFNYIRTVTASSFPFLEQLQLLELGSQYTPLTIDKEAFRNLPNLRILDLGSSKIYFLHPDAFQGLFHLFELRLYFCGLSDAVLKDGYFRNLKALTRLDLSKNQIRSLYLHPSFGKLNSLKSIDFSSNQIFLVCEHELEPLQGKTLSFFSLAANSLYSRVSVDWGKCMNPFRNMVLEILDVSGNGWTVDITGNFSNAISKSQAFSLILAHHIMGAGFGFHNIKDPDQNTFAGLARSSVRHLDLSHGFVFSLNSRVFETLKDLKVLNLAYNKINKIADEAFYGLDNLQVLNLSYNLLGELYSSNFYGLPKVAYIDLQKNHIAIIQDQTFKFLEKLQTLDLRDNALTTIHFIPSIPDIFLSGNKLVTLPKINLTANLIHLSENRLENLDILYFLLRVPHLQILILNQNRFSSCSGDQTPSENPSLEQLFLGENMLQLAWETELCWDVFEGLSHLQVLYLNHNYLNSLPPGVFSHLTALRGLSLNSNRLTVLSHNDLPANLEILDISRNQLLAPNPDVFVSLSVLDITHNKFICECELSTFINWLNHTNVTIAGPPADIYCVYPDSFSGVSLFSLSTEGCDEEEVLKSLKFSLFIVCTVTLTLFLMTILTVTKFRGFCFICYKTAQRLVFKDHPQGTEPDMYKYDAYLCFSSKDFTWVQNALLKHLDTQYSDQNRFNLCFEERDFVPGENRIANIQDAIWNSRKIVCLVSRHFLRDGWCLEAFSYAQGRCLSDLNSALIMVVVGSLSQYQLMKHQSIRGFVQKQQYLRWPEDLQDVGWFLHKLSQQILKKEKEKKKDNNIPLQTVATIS

inhibition [1]: inactive
inhibition [2]: Active
inhibition [3]: Active
inhibition [4]: Dose-dependent effect
inhibition [5]: inactive
inhibition [6]: Dose-dependent effect
IC50 (Toll-like receptor 8): 30 nM
inhibition [7]: Dose-dependent effect
inhibition [8]: Dose-dependent effect
Structure (SMILES): CSc1nnc(CCCO)n1-c1cc(C)c(C)c(C)c1
Activity (PBMC): Non-Toxic
